In ChEMBL document CHEMBL1126090, “Electrophilic opioid ligands. Oxygen tethered alpha-methylene-gamma-lactone, acrylate, isothiocyanate, and epoxide derivatives of 6 beta-naltrexol” (J Med Chem, 1992):

Experiments:
[1] = target: Kappa-type opioid receptor (Cavia porcellus, UniProt P41144); experiment: Displacement of 0.5 nM [3H]bremazocine from guinea pig brain membrane opioid receptor kappa with 100 nM DAGO and 100 nM DPDPE
How it was run: (§1)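 Crude guinea pig brain membrane homogenate. Compounds as free amine in 50% acetic acid, serially diluted in water; nine concentrations in competition with radioligand ([3H]DAGO for μ; [3H]bremazocine plus unlabeled DAGO and DPDPE for κ). Incubated in 50 mM Tris-HCl pH 7.4, 25 °C, 1 h. Then GF/B filtration, two cold buffer rinses, scintillation counting. IC50 by log-probit analysis.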

[2] = target: Opioid receptors; mu/kappa/delta; experiment: Inhibition of 0.5 nM [3H]bremazocine binding to guinea pig brain membrane opioid receptors; parameters: species or system Cavia porcellus
Mu-type opioid receptor = Mu-type opioid receptor (Cavia porcellus, UniProt P97266); experiment: inhibition of 1.0 nM [3H]- DAGO binding to guinea pig brain membrane opioid receptor mu; how it was run: as §1
Sequence of Mu-type opioid receptor (P97266 whole entry): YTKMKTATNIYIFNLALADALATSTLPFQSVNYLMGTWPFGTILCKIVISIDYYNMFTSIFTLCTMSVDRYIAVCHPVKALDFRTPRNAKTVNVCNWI

[3] = target: Mu-type opioid receptor (Cavia porcellus) (UniProt P97266); experiment: Compound was evaluated for the percent recovery of 1.0 nM of [3H]- DAGO binding to opioid receptor mu in guinea pig brain membranes at 10 (nM) concentration protection by 1 uM Naloxone.; type: cell membranes; settings: Membrane
Sequence of Mu-type opioid receptor (Cavia porcellus) (P97266 whole entry): as above
How it was run: (§2)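 Membranes were then washed (4-fold dilution, 20000g for 15 min, 37 °C for 15 min in 3 volumes, recentrifuged) and assayed with the named radioligand by filtration binding. Reported as percent recovery.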

[4] = target: Mu-type opioid receptor (Cavia porcellus) (UniProt P97266); experiment: Compound was evaluated for the percent recovery of 1.0 nM of [3H]- DAGO binding to opioid receptor mu in un washed guinea pig brain membranes at 10 (nM) concentration; settings: Membrane
[5] = target: Delta-type opioid receptor (Homo sapiens) (UniProt P41143); experiment: Compound was evaluated for the percent recovery of 1.0 nM of [3H]- DPDPE binding to Opioid receptor delta 1 in guinea pig brain membranes at 22(nM) concentration protection by 1 uM Naloxone.; type: cell membranes; settings: Cavia porcellus, Membrane, target entry is the homologue from another species; how it was run: as §2
Sequence of Delta-type opioid receptor (Homo sapiens) (P41143 whole entry): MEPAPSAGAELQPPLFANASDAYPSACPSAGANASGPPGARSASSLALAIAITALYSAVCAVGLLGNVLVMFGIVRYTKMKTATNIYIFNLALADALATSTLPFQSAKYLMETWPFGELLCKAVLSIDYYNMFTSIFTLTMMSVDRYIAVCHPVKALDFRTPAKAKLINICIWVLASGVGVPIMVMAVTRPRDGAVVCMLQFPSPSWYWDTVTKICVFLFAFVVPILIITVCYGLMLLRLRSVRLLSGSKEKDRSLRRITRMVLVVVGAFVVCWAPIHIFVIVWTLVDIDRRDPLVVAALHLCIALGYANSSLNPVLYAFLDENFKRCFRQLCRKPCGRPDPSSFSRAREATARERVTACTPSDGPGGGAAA

[6] = target: T1, Opioid receptors; mu/kappa/delta (Homo sapiens) (UniProt P41145+P41143+P35372); experiment: Compound was evaluated for the percent recovery of 0.5 nM of [3H]- bremazocine binding to total opioid receptor in guinea pig brain membranes at 50 (nM) concentration protection by 1 uM Naloxone.; type: cell membranes; settings: Cavia porcellus, Membrane, target entry is the homologue from another species; how it was run: as §2
T1 sequence (P35372 whole entry, looked up): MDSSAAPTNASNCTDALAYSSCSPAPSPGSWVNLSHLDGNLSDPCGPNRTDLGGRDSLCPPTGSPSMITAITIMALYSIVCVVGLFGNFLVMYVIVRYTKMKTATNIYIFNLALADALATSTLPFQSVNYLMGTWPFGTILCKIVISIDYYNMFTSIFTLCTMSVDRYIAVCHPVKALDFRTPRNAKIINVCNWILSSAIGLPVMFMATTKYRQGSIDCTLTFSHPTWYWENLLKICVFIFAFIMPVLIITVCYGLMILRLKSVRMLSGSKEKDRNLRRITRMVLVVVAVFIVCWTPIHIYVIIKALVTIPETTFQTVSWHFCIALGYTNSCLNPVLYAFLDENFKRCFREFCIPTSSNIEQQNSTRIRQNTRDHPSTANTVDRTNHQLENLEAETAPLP
T1 sequence (P41143 whole entry, looked up): as the sequence (P41143 whole entry) above
T1 sequence (P41145 whole entry, looked up): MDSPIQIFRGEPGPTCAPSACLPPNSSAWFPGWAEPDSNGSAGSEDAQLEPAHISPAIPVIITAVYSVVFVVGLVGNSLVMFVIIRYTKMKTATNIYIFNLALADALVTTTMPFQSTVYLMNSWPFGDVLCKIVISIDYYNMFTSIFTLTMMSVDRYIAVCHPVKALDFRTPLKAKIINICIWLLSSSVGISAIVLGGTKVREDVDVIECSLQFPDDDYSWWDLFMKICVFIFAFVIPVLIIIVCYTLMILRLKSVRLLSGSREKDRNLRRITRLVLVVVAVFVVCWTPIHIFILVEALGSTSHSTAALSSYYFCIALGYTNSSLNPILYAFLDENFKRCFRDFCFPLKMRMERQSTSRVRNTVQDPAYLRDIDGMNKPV

[7] = target: Mu-type opioid receptor (Cavia porcellus) (UniProt P97266); experiment: Compound was evaluated for the percent recovery of 1.0 nM of [3H]- DAGO binding to opioid receptor mu in washed guinea pig brain membranes at 10 (nM) concentration; type: cell membranes; settings: Membrane
How it was run: (§3)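 Guinea pig brain membranes were exposed to ligand for 1 h at 25 °C. Washing: 4-fold dilution with buffer, 20000g for 15 min, pellet resuspended in 3 volumes of buffer, 37 °C for 15 min, recentrifuged, resuspended in the original volume. Rebinding with the named radioligand in Tris-HCl pH 7.4, 25 °C, 1 h, filtration, scintillation. Reported as percent recovery.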

[8] = target: T1, Opioid receptors; mu/kappa/delta (Homo sapiens); experiment: Compound was evaluated for the percent recovery of 0.5 nM of [3H]- bremazocine binding to total opioid receptor in washed guinea pig brain membranes at 50 (nM) concentration of the compound; type: cell membranes; settings: Cavia porcellus, Membrane, target entry is the homologue from another species; how it was run: as §3
[9] = target: T1, Opioid receptors; mu/kappa/delta (Homo sapiens); experiment: Compound was evaluated for the percent recovery of 0.5 nM of [3H]- bremazocine binding to total opioid receptor in unwashed guinea pig brain membranes at 50 (nM) concentration of the compound; type: cell membranes; settings: Cavia porcellus, Membrane, target entry is the homologue from another species
[10] = target: T1, Opioid receptors; mu/kappa/delta (Homo sapiens); experiment: Compound was evaluated for the percent recovery of 0.5 nM of [3H]- bremazocine binding to of total opioid receptor in unwashed guinea pig brain membranes at 50(nM) concentration of the compound; type: cell membranes; settings: Cavia porcellus, Membrane, target entry is the homologue from another species
[11] = target: T1, Opioid receptors; mu/kappa/delta (Homo sapiens); experiment: Compound was evaluated for the percent recovery of 0.5 nM of [3H]- bremazocine binding to of total opioid receptor in washed guinea pig brain membranes at 50 (nM) concentration of the compound; type: cell membranes; settings: Cavia porcellus, Membrane, target entry is the homologue from another species; how it was run: as §3
[12] = target: Mu-type opioid receptor (Cavia porcellus) (UniProt P97266); experiment: Compound was evaluated for the percent recovery of 1.0 nM of [3H]- DAGO binding to opioid receptor mu in washed guinea pig brain membranes at 10(nM) concentration; type: cell membranes; settings: Membrane; how it was run: as §3
[13] = target: Delta-type opioid receptor (Homo sapiens) (UniProt P41143); experiment: Compound was evaluated for the percent recovery of 1.0 nM of [3H]- DPDPE binding to Opioid receptor delta 1 in guinea pig brain membranes at 17(nM) concentration protection by 1 uM Naloxone.; type: cell membranes; settings: Cavia porcellus, Membrane, target entry is the homologue from another species; how it was run: as §2
[14] = target: Mu-type opioid receptor (Cavia porcellus) (UniProt P97266); experiment: Compound was evaluated for the percent recovery of 1.0 nM of [3H]- DAGO binding to opioid receptor mu in un washed guinea pig brain membranes at 10(nM) concentration; settings: Membrane

Sequence of Kappa-type opioid receptor (P41144 whole entry): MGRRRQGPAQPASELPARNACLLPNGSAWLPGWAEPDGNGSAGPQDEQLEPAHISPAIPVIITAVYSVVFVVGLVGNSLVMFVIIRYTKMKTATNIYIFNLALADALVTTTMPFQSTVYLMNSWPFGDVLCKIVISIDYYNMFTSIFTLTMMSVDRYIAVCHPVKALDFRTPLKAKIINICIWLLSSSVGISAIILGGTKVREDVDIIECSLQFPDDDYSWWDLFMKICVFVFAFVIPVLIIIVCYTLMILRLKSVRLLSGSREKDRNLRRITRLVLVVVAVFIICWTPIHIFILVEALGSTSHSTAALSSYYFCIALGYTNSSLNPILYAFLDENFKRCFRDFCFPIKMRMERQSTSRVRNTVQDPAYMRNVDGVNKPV

Row | Compound | IC50 [1] [nM] | IC50 [2] [nM] | IC50 (Mu-type opioid receptor) [nM] | % recovery [3] | % recovery [4] | % recovery [5] | % recovery [6] | % recovery [7] | % recovery [8] | % recovery [9] | % recovery [10] | % recovery [11] | % recovery [12] | % recovery [13] | % recovery [14]
1 | Oc1ccc2c3c1O[C@H]1[C@H](OC[C@H]4CO4)CC[C@@]4(O)[C@@H](C2)N(CC2CC2)CC[C@]314 | 17 | 11 | 2.9 | – | – | – | – | – | – | – | – | – | – | – | –
2 | C=C1C[C@@H](CO[C@@H]2CC[C@@]3(O)[C@H]4Cc5ccc(O)c6c5[C@@]3(CCN4CC3CC3)[C@H]2O6)OC1=O | 28 | 18 | 3.4 | – | – | – | – | – | – | – | – | – | – | – | –
3 | C=C1C[C@H](CO[C@@H]2CC[C@@]3(O)[C@H]4Cc5ccc(O)c6c5[C@@]3(CCN4CC3CC3)[C@H]2O6)OC1=O | 44 | 19 | 4.2 | 88 | – | – | – | – | – | – | – | – | – | – | –
4 | C=C1C[C@H](CO[C@@H]2CC[C@@]3(OC(C)=O)[C@H]4Cc5ccc(O)c6c5[C@@]3(CCN4CC3CC3)[C@H]2O6)OC1=O | 48 | 15 | 2.2 | 94 | 10 | 86 | 84 | 49 | 68 | 27 | – | – | – | – | –
5 | C=C1C[C@@H](CO[C@@H]2CC[C@@]3(OC(C)=O)[C@H]4Cc5ccc(O)c6c5[C@@]3(CCN4CC3CC3)[C@H]2O6)OC1=O | 25 | 14 | 2.8 | 55 | – | – | 61 | – | – | – | 20 | 54 | 71 | 71 | 21
6 | Oc1ccc2c3c1O[C@H]1[C@H](OC[C@@H]4CO4)CC[C@@]4(O)[C@@H](C2)N(CC2CC2)CC[C@]314 | 17 | 12 | 3.5 | – | – | – | 88 | – | 79 | 10 | – | – | – | – | –
